Calls of active or inactive are those of the source. The calls are words filed in the database; no cut-off is given here.
Legend:
[1] = tested on: PC-3; assay: Antiproliferative activity against human PC3 cells assessed as growth inhibition after 72 hrs by MTT assay; format: functional, cell-based; conditions: Homo sapiens, PC-3, 72 h; read-out: IC50
Method in brief: (§1)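 MTT viability assay. Cancer lines seeded at 3000–6000 cells/well and L02 at 7000 cells/well, cultured overnight, then exposed to a full dose range for 72 h. MTT (0.5 mg/mL) added for 4 h, supernatant removed, formazan dissolved in DMSO, absorbance read at 570 nm. IC50 taken as the mean of three independent experiments. Cells grown in DMEM + 10% FBS, 37 °C, 5% CO2.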

[2] = tested on: A-375; assay: Induction of apoptosis in human A375 cells assessed as late apoptotic cells at 5 uM after 24 hrs by annexinV-FITC/propidium iodide staining based flow cytometric analysis (reference value: 0.63%); format: functional
[3] = tested on: A549; assay: Antiproliferative activity against human A549 cells assessed as growth inhibition at 10 uM after 72 hrs by MTT assay relative to control; format: functional; conditions: read-out: GI
Method in brief: (§2)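 Single-concentration MTT screen on MCF-7 and A549 cells grown in DMEM + 10% FBS. Cells at 3000–6000/well, cultured overnight, then given compound in buffer with 1% DMSO for 72 h. MTT (0.5 mg/mL) added for 4 h, formazan dissolved in DMSO, A570 read. Percent inhibition reported as the average ± S.D. of three independent measurements.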

[4] = tested on: A-375; assay: Induction of apoptosis in human A375 cells assessed as necrotic cells at 5 uM after 24 hrs by annexinV-FITC/propidium iodide staining based flow cytometric analysis (reference value: 0.56%); format: functional
[5] = tested on: A-375; assay: Induction of apoptosis in human A375 cells assessed as viable cells at 5 uM after 24 hrs by annexinV-FITC/propidium iodide staining based flow cytometric analysis (Rvb= 97.94%); format: functional; conditions: read-out: Activity
[6] = tested on: A-375; assay: Antiproliferative activity against human A375 cells assessed as growth inhibition after 72 hrs by MTT assay; format: functional, cell-based; conditions: Homo sapiens, A-375, 72 h; read-out: IC50; method in brief: as §1
[7] = tested on: SH-SY5Y; assay: Antiproliferative activity against human SHSY-5Y cells assessed as growth inhibition after 72 hrs by MTT assay; format: functional, cell-based; conditions: Homo sapiens, SH-SY5Y, 72 h; read-out: IC50; method in brief: as §1
[8] = tested on: A-375; assay: Induction of apoptosis in human A375 cells assessed as necrotic cells at 5 uM after 12 hrs by annexinV-FITC/propidium iodide staining based flow cytometric analysis (reference value: 0.56%); format: functional
[9] = tested on: A549; assay: Antiproliferative activity against human A549 cells assessed as growth inhibition after 72 hrs by MTT assay; format: functional, cell-based; conditions: Homo sapiens, A549, 72 h; read-out: IC50; method in brief: as §1
[10] = tested on: HCT-116; assay: Antiproliferative activity against human HCT-116 cells assessed as growth inhibition after 72 hrs by MTT assay; format: functional, cell-based; conditions: Homo sapiens, HCT-116, 72 h; read-out: IC50; method in brief: as §1
[11] = species on record: Homo sapiens; assay: Inhibition of PDK (unknown origin) using RYHGHSMSDP as substrate at 1 uM after 30 mins by Kinase-Glo luminescent assay
[12] = tested on: A-375; assay: Inhibition of PDK in human A375 cells assessed as reduction in phosphorylation of PDC E1alpha at ser293 residues at 5 uM after 24 hrs by Western blot analysis; format: cell-based
Method in brief: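 A375 cells in 6-well plates, treated 24 h. Lysed 15 min and spun 12000 rpm at 4 °C for 15 min. Protein equalized by BCA and denatured in SDS buffer at 100 °C for 8 min. Run on SDS-PAGE, transferred to nitrocellulose, blocked in 5% milk 2 h, primary antibody overnight, HRP anti-rabbit IgG 2 h, ECL detection.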

[13] = tested on: A-375; assay: Induction of apoptosis in human A375 cells assessed as viable cells at 5 uM after 36 hrs by annexinV-FITC/propidium iodide staining based flow cytometric analysis (reference value: 94.15%); format: functional; conditions: read-out: Activity
[14] = tested on: MCF7; assay: Antiproliferative activity against human MCF7 cells assessed as growth inhibition after 72 hrs by MTT assay; format: functional, cell-based; conditions: Homo sapiens, MCF7, 72 h; read-out: IC50; method in brief: as §1
[15] = tested on: A-375; assay: Induction of apoptosis in human A375 cells assessed as early apoptotic cells at 5 uM after 24 hrs by annexinV-FITC/propidium iodide staining based flow cytometric analysis (reference value: 0.87%); format: functional
[16] = Inhibition of PDK (unknown origin) using RYHGHSMSDP as substrate after 30 mins by Kinase-Glo luminescent assay; design: species or system Homo sapiens
[17] = tested on: L02; assay: Cytotoxicity against human L02 cells assessed as reduction in cell viability after 72 hrs by MTT assay; format: cell-based; conditions: Homo sapiens, L02, 72 h; read-out: IC50; method in brief: as §1
[18] = tested on: A-375; assay: Induction of apoptosis in human A375 cells assessed as early apoptotic cells at 5 uM after 12 hrs by annexinV-FITC/propidium iodide staining based flow cytometric analysis (reference value: 0.87%); format: functional
[19] = tested on: A-375; assay: Induction of apoptosis in human A375 cells assessed as late apoptotic cells at 5 uM after 12 hrs by annexinV-FITC/propidium iodide staining based flow cytometric analysis (reference value: 0.63%); format: functional
[20] = tested on: A-375; assay: Induction of apoptosis in human A375 cells assessed as viable cells at 5 uM after 12 hrs by annexinV-FITC/propidium iodide staining based flow cytometric analysis (reference value: 97.94%); format: functional; conditions: read-out: Activity
[21] = tested on: A-375; assay: Induction of cell cycle arrest in human A375 cells assessed as accumulation at S phase at 5 uM after 24 hrs by propidium iodide staining based flow cytometric analysis (reference value: 37.33%); format: functional
[22] = tested on: A-375; assay: Induction of cell cycle arrest in human A375 cells assessed as accumulation at G2 phase at 5 uM after 24 hrs by propidium iodide staining based flow cytometric analysis (reference value: 10.02%); format: functional
[23] = tested on: A-375; assay: Induction of apoptosis in human A375 cells assessed as necrotic cells at 5 uM after 36 hrs by annexinV-FITC/propidium iodide staining based flow cytometric analysis (reference value: 1.63%); format: functional
[24] = tested on: A-375; assay: Induction of apoptosis in human A375 cells assessed as late apoptotic cells at 5 uM after 36 hrs by annexinV-FITC/propidium iodide staining based flow cytometric analysis (reference value: 1.02%); format: functional
[25] = tested on: A-375; assay: Induction of apoptosis in human A375 cells assessed as early apoptotic cells at 5 uM after 36 hrs by annexinV-FITC/propidium iodide staining based flow cytometric analysis (reference value: 3.2%); format: functional
[26] = tested on: A-375; assay: Induction of cell cycle arrest in human A375 cells assessed as accumulation at G1 phase at 5 uM after 24 hrs by propidium iodide staining based flow cytometric analysis (reference value: 52.65%); format: functional
[27] = tested on: A549; assay: Antiproliferative activity against human A549 cells assessed as growth inhibition at 1 uM after 72 hrs by MTT assay relative to control; format: functional; method in brief: as §2
[28] = tested on: MCF7; assay: Antiproliferative activity against human MCF7 cells assessed as growth inhibition at 1 uM after 72 hrs by MTT assay relative to control; format: functional; method in brief: as §2
[29] = tested on: MCF7; assay: Antiproliferative activity against human MCF7 cells assessed as growth inhibition at 10 uM after 72 hrs by MTT assay relative to control; format: functional; conditions: read-out: GI; method in brief: as §2
[30] = species on record: Homo sapiens; assay: Inhibition of PDK (unknown origin) using RYHGHSMSDP as substrate at 80 uM after 30 mins by Kinase-Glo luminescent assay
[31] = tested on: A549; assay: Antiproliferative activity against human A549 cells assessed as reduction in cell viability after 24 hrs by MTT assay; format: functional, cell-based; conditions: A549, 24 h

SMILES | IC50 [1] [µM] | inhibition of growth at 10 µM [3] [%] | IC50 [6] [µM] | IC50 [7] [µM] | IC50 [9] [µM] | IC50 [10] [µM] | IC50 [14] [µM] | EC50 [16] [µM] | IC50 [17] [µM] | growth inhibition (GI) [28] | inhibition of growth at 10 µM [29] [%] | also measured
CC(C)Oc1ccc(C(=O)C(Cl)Cl)cc1[N+](=O)[O-] | 8.7 | 98.2 | 4.9 | 5.6 | 3.5 | 6.2 | 7.8 | 0.33 | 16.9 | inactive | 73.4 | Activity [2]: 6.83%; Activity [4]: 4.29%; viability at 5 µM [5]: 84.2%; Activity [8]: 3.77%; inhibition [11]: 72.4%; inhibition [12]: Active; viability at 5 µM [13]: 68.9%; Activity [15]: 4.71%; Activity [18]: 2.43%; Activity [19]: 2.66%; viability at 5 µM [20]: 91.1%; Activity [21]: 30.65%; Activity [22]: 11.01%; Activity [23]: 2.31%; Activity [24]: 18.83%; Activity [25]: 6.6%; Activity [26]: 58.34%; inhibition of growth at 1 µM ([27]; read-out: GI): 18.7%
O=C(c1ccccc1)C(Cl)Cl | 23.1 | 55.2 | 16.9 | 17.7 | 18.7 | 12.9 | 21.4 | > 80 | 19.7 | inactive | 42.2 | inhibition [30]: 36.6%; growth inhibition (GI) [27]: inactive; IC50 [31]: 15.9 µM

Source: ChEMBL document CHEMBL4732185, “Synthesis, biological evaluation and structure-activity relationship of novel dichloroacetophenones targeting pyruvate dehydrogenase kinases with potent anticancer activity” (Eur J Med Chem, 2021)
